Active and inactive are the calls of the source. No cut-off for these calls is given here.
Key:
[1] = biological target: T1, Polyunsaturated fatty acid lipoxygenase ALOX12 (Homo sapiens) (UniProt P18054); assay: Inhibition of 12-LOX in human PMNL assessed as reduction in 12-LOX product formation at 10 uM treated with AA and A23187 by RP-HPLC method; format: tissue-based
T1 sequence (whole entry): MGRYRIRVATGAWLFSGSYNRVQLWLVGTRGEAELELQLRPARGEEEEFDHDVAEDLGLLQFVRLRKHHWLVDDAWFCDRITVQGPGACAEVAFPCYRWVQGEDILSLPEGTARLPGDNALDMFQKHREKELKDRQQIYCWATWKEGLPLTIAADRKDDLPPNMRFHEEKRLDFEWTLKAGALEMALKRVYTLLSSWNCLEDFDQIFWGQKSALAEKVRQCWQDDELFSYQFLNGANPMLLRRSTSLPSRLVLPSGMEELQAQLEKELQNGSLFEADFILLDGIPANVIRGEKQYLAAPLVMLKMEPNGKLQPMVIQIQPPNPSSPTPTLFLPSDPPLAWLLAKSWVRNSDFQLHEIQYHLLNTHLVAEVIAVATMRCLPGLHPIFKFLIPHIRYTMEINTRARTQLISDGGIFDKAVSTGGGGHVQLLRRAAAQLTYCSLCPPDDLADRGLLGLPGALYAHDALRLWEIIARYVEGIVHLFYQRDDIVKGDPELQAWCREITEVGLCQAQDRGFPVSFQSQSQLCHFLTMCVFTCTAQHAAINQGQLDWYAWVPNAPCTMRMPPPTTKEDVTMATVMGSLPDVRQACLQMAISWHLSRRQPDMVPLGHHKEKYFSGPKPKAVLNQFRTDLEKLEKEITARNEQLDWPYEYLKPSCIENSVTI

[2] = tested on: Mus musculus; assay: Antiinflammatory activity in zymosan-induced CD-1 mouse peritonitis model assessed as reduction in LOX derived metabolites at 10 mg/kg, po preincubated with compound for 60 mins followed by zymosan addition and measured after 30 mins; format: functional, organism-based; conditions: time 90.0 min
Summary of the method: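 Oral dosing at 10 mg/kg in zymosan peritonitis; mice killed 30 min after zymosan. Peritoneal exudate lipid mediators and fatty acids profiled by UPLC-MS/MS, with LTC4 measured by ELISA; results expressed as fold change versus vehicle.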

[3] = biological target: T2, Prostaglandin G/H synthase 1 (Ovis aries) (UniProt P05979); assay: Inhibition of ovine COX-1 assessed as reduction in 12-HHT formation at 10 uM using arachidonic acid as substrate preincubated for 6 mins followed by substrate addition by RPL-HPLC method
T2 sequence (whole entry): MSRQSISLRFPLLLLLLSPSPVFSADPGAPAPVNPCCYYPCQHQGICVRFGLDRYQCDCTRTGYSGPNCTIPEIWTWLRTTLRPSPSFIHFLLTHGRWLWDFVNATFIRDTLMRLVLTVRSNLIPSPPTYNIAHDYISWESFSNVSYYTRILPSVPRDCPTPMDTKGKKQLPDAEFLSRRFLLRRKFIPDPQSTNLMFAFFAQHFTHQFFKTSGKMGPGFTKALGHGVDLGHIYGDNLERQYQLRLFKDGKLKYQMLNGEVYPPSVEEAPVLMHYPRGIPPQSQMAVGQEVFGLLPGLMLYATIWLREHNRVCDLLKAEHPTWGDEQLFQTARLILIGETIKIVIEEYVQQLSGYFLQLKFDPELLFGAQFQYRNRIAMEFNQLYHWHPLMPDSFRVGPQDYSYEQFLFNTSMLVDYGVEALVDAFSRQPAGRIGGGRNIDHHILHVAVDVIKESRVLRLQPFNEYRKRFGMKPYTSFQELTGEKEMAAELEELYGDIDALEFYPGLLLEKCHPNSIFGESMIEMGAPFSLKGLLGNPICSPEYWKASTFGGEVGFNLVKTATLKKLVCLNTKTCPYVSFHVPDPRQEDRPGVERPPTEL

[4] = tested on: Mus musculus; assay: Antiinflammatory activity in zymosan-induced CD-1 mouse peritonitis model assessed as reduction in LTC4 level at 3 mg/kg, po preincubated with compound for 60 mins followed by zymosan addition and measured after 30 mins by ELISA; format: functional, organism-based; conditions: time 90.0 min
Summary of the method: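 Oral dosing at 3 mg/kg in zymosan-induced peritonitis; mice killed 30 min after zymosan; LTC4 in peritoneal exudate measured by ELISA; two-tailed unpaired t-test of log data.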

[5] = biological target: T3, Prostaglandin G/H synthase 2 (Homo sapiens) (UniProt P35354); assay: Inhibition of recombinant human COX-2 assessed as reduction in 12-HHT formation at 10 uM using arachidonic acid as substrate preincubated for 6 mins followed by substrate addition by RPL-HPLC method
T3 sequence (whole entry): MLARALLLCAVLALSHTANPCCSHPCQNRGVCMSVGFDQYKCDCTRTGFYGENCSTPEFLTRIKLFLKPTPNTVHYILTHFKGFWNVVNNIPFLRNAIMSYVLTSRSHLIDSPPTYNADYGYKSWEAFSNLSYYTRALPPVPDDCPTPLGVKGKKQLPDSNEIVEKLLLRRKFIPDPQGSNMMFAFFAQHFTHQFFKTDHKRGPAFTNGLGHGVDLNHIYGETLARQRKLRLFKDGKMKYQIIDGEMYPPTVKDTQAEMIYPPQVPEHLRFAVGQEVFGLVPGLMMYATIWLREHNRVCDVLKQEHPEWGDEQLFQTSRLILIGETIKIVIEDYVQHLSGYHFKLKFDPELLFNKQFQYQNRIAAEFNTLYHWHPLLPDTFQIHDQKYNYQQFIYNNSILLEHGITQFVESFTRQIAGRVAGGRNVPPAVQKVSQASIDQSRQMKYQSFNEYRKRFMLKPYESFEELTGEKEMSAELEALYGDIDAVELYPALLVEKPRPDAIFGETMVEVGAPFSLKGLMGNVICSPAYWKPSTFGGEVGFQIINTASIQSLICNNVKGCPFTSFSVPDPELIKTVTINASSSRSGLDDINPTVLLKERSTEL

[6] = tested on: HepaRG; assay: Induction of CYP3A4 expression in human HepaRG cells at 0.1 to 10 uM incubated for 48 hrs by fluorescence based assay; format: functional, cell-based; conditions: dose 0.1-10 µM
Summary of the method: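 Differentiated HepaRG cells treated for 48 h; CYP3A4-expressing cells visualized by fluorescence imaging at 20× magnification; n = 3 independent experiments, with n = 9 for untreated cells.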

[7] = tested on: Monocyte; assay: Cytotoxicity against human monocytes assessed as reduction in LDH release at 1 to 10 uM after 2 to 24 hrs by CytoTox96 nonradioactive assay; format: cell-based; conditions: dose lower 1 µM, time lower 2 hrs, dose upper 10 µM, time upper 24 hrs
Summary of the method: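 Monocytes at 4 × 10^5/mL in monocyte medium treated 2 or 24 h at 37 °C, 5% CO2, with 0.1% DMSO vehicle. LDH release measured by CytoTox 96 kit, with Triton X-100 (0.8%) defining maximum release.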

Which inhibition [1] does the source give for `C/C(=C\CC/C(C)=C/CC[C@]1(C)CCc2c(C)c(O)c(C)c(C)c2O1)CCC=C(CO)CO` here?
The inhibition was “inactive”.

What about the Activity [2] of the same compound?
Its Activity is “Active”.

And the inhibition [3]?
Its inhibition is “inactive”.

And the Activity [4]?
The Activity was “Active”.

And the inhibition [5]?
Its inhibition is “inactive”.

What about the Activity [6] of the same compound?
Its Activity is “inactive”.

And the Activity [7]?
Its Activity is “Toxic”.

Source: ChEMBL document CHEMBL4834471 (J Med Chem, 2021)
